A selection: hits, their analogues and other compounds. The true share with any hit is near 3%.
AI-2 QS mod – Vibrio harveyi AI-2 quorum sensing modulation | Vibrio harveyi JMH597 AI-2 luminescence/OD600 ratio, 9 h; hits give low values; strain lacks LuxN and CqsS sensors; 0 = neutral-control median | activity change, % at 7.5 µM | 0.4% of 300,000 active | AID 2094; in the data active means activity change below about -75%, passing the limit was not always enough;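 further: luminescence divided by OD600 gain over 9 h not by final OD600 alone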
CR mimetic SO – yeast age-related superoxide inhibition as caloric restriction mimetic | S. cerevisiae aged cells, superoxide DHE fluorescence; hits give low values | superoxide response (% of plate mean), % at 10 µM | AID 2690 | 0.18% of 330,000 active;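 active means superoxide response under a set limit, about three screen SD below normal, cut at about 65% in these data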;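 further: yeast aged for seven days with compound at 30 °C before DHE staining; 100% = average MFI of all compound-treated wells on the plate with controls excluded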
V-ATPase pHluor – alters yeast V-ATPase proton transport. response, % at 10 µM. S. cerevisiae, pHLuorin cytosolic pH fluorescence. 0.37% of 350,000 active. AID 504577; in the data active means response mostly above about 7.3%, no sharp cut-off; inactive means mostly below about 5.4%; further: actives read high
HIF act – HIF pathway transcriptional activation | AID 1910 | activation, % at 7.5 µM (by protocol) | 0.32% of 300,000 active | U2OS HRE-luciferase reporter, luminescence; normalized: DMSO 0%, desferrioxamine 100%;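 active means mean activation of at least 10% of the iron chelator positive control signal, with at least half of replicates also reaching 10%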
CendR NRP1 mod – modulators of CendR peptide binding to human neuropilin-1; AID 602438; O14786; inhibition, % at 25 µM; FAM-RPARPAR peptide binding to NRP-1, fluorescence polarization; 0.85% of 360,000 active;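 active means inhibition or corrected inhibition above about 18%, plus a signal ratio from 0.5 to 1.5, limit read from the data, passing the limit was not always enough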
Target sequence (O14786 whole entry, looked up): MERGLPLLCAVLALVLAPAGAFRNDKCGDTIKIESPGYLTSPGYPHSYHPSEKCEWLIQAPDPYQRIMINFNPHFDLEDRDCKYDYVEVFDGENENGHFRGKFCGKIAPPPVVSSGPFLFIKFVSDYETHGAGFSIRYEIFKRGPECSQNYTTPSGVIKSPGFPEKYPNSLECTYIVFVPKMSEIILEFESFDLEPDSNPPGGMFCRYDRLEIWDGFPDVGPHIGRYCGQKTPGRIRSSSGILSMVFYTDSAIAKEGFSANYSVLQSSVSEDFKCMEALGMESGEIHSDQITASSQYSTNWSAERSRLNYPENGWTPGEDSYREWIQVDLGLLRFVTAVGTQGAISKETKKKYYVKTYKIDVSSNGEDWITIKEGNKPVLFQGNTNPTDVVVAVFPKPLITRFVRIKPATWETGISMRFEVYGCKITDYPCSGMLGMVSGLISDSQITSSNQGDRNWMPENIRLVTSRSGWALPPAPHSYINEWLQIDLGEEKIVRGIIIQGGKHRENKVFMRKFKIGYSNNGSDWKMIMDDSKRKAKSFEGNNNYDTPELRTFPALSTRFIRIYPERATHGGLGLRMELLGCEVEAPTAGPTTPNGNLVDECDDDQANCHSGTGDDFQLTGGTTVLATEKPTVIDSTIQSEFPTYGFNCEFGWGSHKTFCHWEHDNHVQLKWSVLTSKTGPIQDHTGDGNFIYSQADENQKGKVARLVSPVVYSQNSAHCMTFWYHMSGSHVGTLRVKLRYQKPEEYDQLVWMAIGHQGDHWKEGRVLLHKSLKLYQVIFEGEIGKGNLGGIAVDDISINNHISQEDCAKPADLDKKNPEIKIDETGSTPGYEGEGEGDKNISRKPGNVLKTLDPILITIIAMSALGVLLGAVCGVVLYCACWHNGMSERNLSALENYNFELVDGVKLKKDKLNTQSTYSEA
T cruzi repl – T. cruzi replication inhibition | 1.4% of 300,000 active | AID 1885 | inhibition, % (concentration not given with the values) | T. cruzi beta-gal in NIH3T3, luminescence, 90 h;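 active means mean inhibition across valid replicates above about 55%, limit read from the data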;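 further: signal also drops with host cell toxicity which is not excluded here; 0% = plate median of DMSO wells and 100% = zero luminescence signal; higher percent means less beta-gal luminescence so fewer parasites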
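System: mouse NIH/3T3 fibroblasts infected with β-gal-expressing T. cruzi Tulahuen C4 / Input: NIH/3T3 cells, 5,000 per well / Buffer or medium: Low-serum DMEM with 2% FBS / Probe or stimulus: 5000 reporter trypomastigotes per well / Schedule: ≥90 h infection period, 3 h prior cell attachment / Measured by: GalScreen luminescence, 60 min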
* hit, by the source's call; x = no result shown.

SMILES	AI-2 QS mod	CR mimetic SO	V-ATPase pHluor	HIF act	CendR NRP1 mod	T cruzi repl
O=C(Nc1nc2c(s1)CN(Cc1ccccc1)CC2)c1cccc(S(=O)(=O)N2CCc3ccccc32)c1	14.9	92.8	6.2	-0.2	60.8	30.1
CCn1nnnc1SCC(=O)N1CCc2ccccc21	15.9	95.6	-3.1	3.6	-5.1	-8.0
COC(=O)Nc1ccc(S(=O)(=O)N2CCCc3ccccc32)cc1	15.2	101.0	2.9	0.6	-2.7	-73.4
CCOc1ccc(CN2CCN(Cc3cc4ccccc4[nH]3)CC2CCO)cc1 (stereo unspecified)	-25.1	x	1.5	-0.2	-32.0	59.9*
Cc1ccc(S(=O)(=O)N2CCC(C(=O)Nc3ccc(S(=O)(=O)N4CCCC4)cc3)CC2)cc1C	17.2	94.1	0.3	-0.1	11.1	74.4*
CC12CNCC(C)(CN(C(c3ccccc3)c3ccccc3)C1)C2	23.3	101.5	4.8	-0.4	31.0*	-9.3
CCCCCCCCn1c2c(c(=N)c3ccccc31)CCC2	15.0	x	-1.0	-1.3	1.3	60.4*
Cc1onc(-c2c(F)cccc2Cl)c1C(=O)Nc1c(C)n(C)n(-c2ccccc2)c1=O	10.6	98.4	-3.3	0.0	4.9	3.6
CCc1ccc(NC(=S)N(CCC(C)C)C2CCN(C(C)=O)CC2)cc1	22.7	72.0	-0.4	-14.6	-1.6	-1.4
CCNC(=S)NCc1ccc(OC)c(OC)c1	28.8	106.6	-0.6	-0.3	2.5	-10.5
CC(C)[C@H](NC(=O)OCc1ccccc1)C(=O)OCC(=O)c1ccccc1	x	96.4	2.1	x	-7.0	x
CCc1ccc(/C=C\C(=O)N2CCCC2)cc1	-9.6	82.2	1.2	2.3	-6.8	9.0
CSc1ncccc1C(=O)OCC(=O)N(C)C	5.5	83.8	1.5	0.0	0.7	5.8
CCOC(=O)C1=C(C)NC(C)=C(C(=O)OCC)C1C(=O)OCC(N)=O	16.2	109.9	-2.1	0.1	5.8	-14.3
CCCc1[nH]c2ccc(C#N)cc2c1CCC	20.0	95.2	-1.3	0.8	-2.2	38.6
CCN(CC)C(=O)CSc1nc(O)c(Cc2ccccc2)c(=O)n1-c1ccc(C)cc1	-0.2	122.0	0.8	-0.4	0.3	0.3
O=C1NC(=O)N(Cc2ccccc2)C1=O	29.1	110.8	-0.9	-15.8	8.5	-3.1
CCN1CCN(Cc2ccc(NC(=O)c3ccc(C)c(NC(=O)c4cc(-c5ccc(Br)cc5)n[nH]4)c3)cc2C(F)(F)F)CC1	46.3	96.8	-2.0	-1.2	1.8	59.6*
O=C(c1ccc([N+](=O)[O-])cc1[N+](=O)[O-])N1CCc2ccccc21	49.9	106.3	-1.4	-3.4	15.5	58.3*
CC1CCN(C(=O)c2[nH]cnc2C(=O)NC2CCN(C(=O)OC(C)(C)C)CC2)CC1	x	104.9	-0.4	x	29.2*	x
CCCc1[nH]nc2c1C(c1ccoc1)C(C#N)=C(N)O2 (stereo unspecified)	14.6	92.2	-0.6	198.0*	-9.8	-5.0
Cc1ccc2nc(N(CCCN(C)C)C(=O)c3ccc(S(=O)(=O)N4CCCCCC4)cc3)sc2c1	3.1	100.0	-0.2	-1.5	1.6	60.1*
Cc1ccc(C(=O)N2CCCC(CCC(=O)NCc3ccc(F)c(F)c3)C2)cn1 (stereo unspecified)	16.2	x	-8.5	0.3	5.9	0.7
Cc1cc(C(=O)NC(C)C2CC2)c(Cl)cc1Cl (stereo unspecified)	43.4	97.1	1.4	-0.1	1.5	-18.0
CC1CCN(c2nc3c(c(=O)[nH]c(=O)n3C)n2Cc2ccccc2)CC1	-17.0	97.7	-2.6	-0.3	7.3	12.3
SMILES	AI-2 QS mod	CR mimetic SO	V-ATPase pHluor	HIF act	CendR NRP1 mod	T cruzi repl
Cc1cccc(N2C(=O)CN(Cc3sccc3C)C2=S)c1	3.5	91.8	-1.6	0.0	11.5	-8.0
CN(C)CCn1c(=O)n(-c2ccc(F)cc2)c(=O)c2c3c(sc21)CCCCC3	18.3	94.4	-0.7	1.1	34.8*	15.8
CCCCCn1c2c(c(=N)c3ccccc31)CCC2	10.9	99.3	4.6	0.8	6.4	59.2*
Cc1ccc2ccc(C(Nc3ccccn3)c3ccccc3)c(O)c2n1 (stereo unspecified)	34.3	94.8	-2.4	-0.3	6.5	43.6
COc1ccc(C=C(C(C)=O)C(=O)c2ccccc2)cc1	x	x	x	x	-4.1	x
COC(=O)c1ccccc1N1C(=O)C2C(C1=O)[C@H]1C=C[C@@H]2C1 (stereo partly specified)	5.4	99.1	-1.6	-0.1	3.7	-6.6
COc1ccc(C2CC(c3ccccc3)=NN2C(=O)COC(=O)c2nc3nc(C)cc(C)n3n2)cc1 (stereo unspecified)	9.4	102.8	-0.1	0.0	-5.4	70.1*
CCOC(CCNC(=O)c1cn(CCOC)c(=O)c2c1c1ccccc1n2C)OCC	9.7	94.7	-0.1	-1.0	-3.4	2.3
Cc1ccc(/C=N/NC(=O)c2cc(-c3ccccc3)nc3ccccc23)o1	56.2	108.4	1.2	3.9	5.9	-21.2
CN(C)c1ccc(/C=N\NC(=O)CC#N)cc1	20.0	100.1	-0.6	0.2	-9.1	-10.8
Cc1cccc(C)c1NC(=S)NN1CCN(C)CC1	10.8	105.4	-2.3	0.7	5.6	9.4
CCOc1ccc(NC(=O)C2CCN(S(=O)(=O)c3ccc4c(c3)N(C(C)=O)CCO4)CC2)cc1	-1.8	107.4	-1.2	24.7*	2.3	3.6
CCc1c(C#N)c(SCCC(=O)Nc2ccc(C)cc2)nc2c1C(=O)CC(C)(C)C2	10.5	91.3	-1.5	1.2	-4.0	51.4
CC(C)Cc1ccc(CN2CCCC(NC(=O)CSc3nncn3C)C2)cc1 (stereo unspecified)	30.1	107.9	8.3	-0.2	3.3	55.0*
c1ccc(C(c2nnnn2C2CCCC2)N2CCN(c3nc4ccccc4s3)CC2)cc1 (stereo unspecified)	21.7	104.4	1.3	-16.2	-16.6	71.5*
O=C1C(Nc2ccc(O)cc2)=C/C(=N/S(=O)(=O)c2cccs2)c2ccccc21	10.3	x	3.5	-7.6	19.7	58.3*
COc1ccc(-c2nc(-c3cccc(C)c3)no2)cc1OC	16.6	96.1	2.9	2.6	0.0	-2.9
O=C(Nc1cccc(F)c1)NC1CCN(Cc2ccccc2)CC1	-11.5	95.1	2.7	-0.1	-1.3	59.8*
CCc1cccc2c(C(=O)COC(=O)c3ccc(O)cc3)c[nH]c12	6.4	99.0	2.2	5.8	-6.6	55.7*
Cc1ccnc(NC(c2cccnc2)c2ccc3cccnc3c2O)c1 (stereo unspecified)	35.6	84.6	-1.2	11.2*	-1.8	17.2
O=C(Nc1ccccc1)C(Cl)C(=O)c1ccccc1 (stereo unspecified)	-81.8*	91.2	1.7	-23.6	7.1	-3.6
CC1C(=O)C(C)C(c2cc(Br)ccc2O)NC1c1cc(Br)ccc1O (stereo unspecified)	x	x	3.2	x	1.9	x
COc1cccc(C2/C(=C(/O)c3ccccc3)C(=O)C(=O)N2CCCC(=O)O)c1 (stereo unspecified)	x	x	-1.2	x	29.4*	x
O=C(O)C1=C[C@@H](c2ccc(C(F)(F)F)cc2)C[C@@H](OCCCCO)O1	14.6	x	2.8	0.0	27.5*	-15.2
